Values after ≈ are worked out from the molar mass of the structure shown. Active and inactive are the calls of the source. The rule behind the calls is not given here. Where a SMILES comes first, the peptide text is derived from it. Bridges are numbered along the chain shown (N, C = ends). [ ]: non-standard residue; d: D form. The star is where a group is joined. X1 = CC[C@H](C)CCCCC(=O)*; βNA = c1ccc2cc(N*)ccc2c1; Dab = NCC[C@H](N)C(=O)O
Tests used:
Klebsiella aerogenes [1] = test: Induction of cell transmembrane potential disruption in Enterobacter aerogenes Ea289 assessed as membrane potential by measuring fluorescence level at 100 uM by [DiSC3(5)] based assay (reference value: 0.2%)
[2] = Toxicity in BALB/cByJ mouse assessed as effect on mouse survival at 50 uM, ip measured after 48 hrs; assay type: organism-based; details: in vivo
Klebsiella aerogenes [3] = test: Potentiation of chloramphenicol-induced antibacterial activity against Enterobacter aerogenes Ea289 assessed as ratio of the chloramphenicol alone MIC to […] in presence of MIC/4 level of compound incubated for 18 hrs; assay type: functional
How it was run: (§1)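 Broth microdilution in MH broth, 10^5 CFU inoculum, two-fold antibiotic dilutions, with or without compound at MIC/4. MIC is the lowest concentration with no visible growth after 18 h at 37°C. Gain is antibiotic MIC alone divided by MIC with compound. MICs repeated in at least three independent experiments; up to 5% DMSO.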

[4] = Toxicity in CHO cells assessed as reduction in cell viability incubated for 24 hrs by WST1 assay; assay type: cell-based; details: Chinese hamster (Cricetulus griseus)
How it was run: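 CHO-K1 cells in McCoy's 5A with 10% FCS, exposed in triplicate to 30–1200 μM compound for 24 h at 37°C. After PBS washes, 30 min in medium with 10% WST-1; absorbance at 450 nm. IC50 is the concentration giving 50% loss of viable cells.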

Klebsiella aerogenes [5] = test: Potentiation of doxycycline-induced antibacterial activity against Enterobacter aerogenes Ea289 assessed as ratio of the doxycycline alone MIC to doxycycline MIC in presence of MIC/4 level of compound incubated for 18 hrs; assay type: functional; how it was run: as §1
Salmonella typhimurium [6] = test: Potentiation of chloramphenicol-induced antibacterial activity against Salmonella enterica subsp. enterica serovar Typhimurium BN10055 assessed as ratio of the chloramphenicol alone MIC to […] in presence of MIC/4 level of compound incubated for 18 hrs; assay type: functional; how it was run: as §1
Salmonella typhimurium [7] = test: Potentiation of nalidixic acid-induced antibacterial activity against Salmonella enterica subsp. enterica serovar Typhimurium BN10055 assessed as ratio of the nalidixic acid alone MIC to […] in presence of MIC/4 level of compound incubated for 18 hrs; assay type: functional; how it was run: as §1
Salmonella typhimurium [8] = test: Potentiation of doxycycline-induced antibacterial activity against Salmonella enterica subsp. enterica serovar Typhimurium BN10055 assessed as ratio of the doxycycline alone MIC to doxycycline MIC in presence of MIC/4 level of compound incubated for 18 hrs; assay type: functional; how it was run: as §1
Salmonella typhimurium [9] = test: Potentiation of erythromycin-induced antibacterial activity against Salmonella enterica subsp. enterica serovar Typhimurium BN10055 assessed as ratio of the erythromycin alone MIC to erythromycin MIC in presence of MIC/4 level of compound incubated for 18 hrs; assay type: functional; how it was run: as §1
Klebsiella aerogenes [10] = test: Potentiation of chloramphenicol-induced antibacterial activity against Enterobacter aerogenes Ea289 assessed as efficiency index by measuring sum of gain factor for each test compound reported for chloramphenicol/nalidixic acid/doxycycline/erythromycin and divided by concentration of test compound; assay type: functional; details: pooled result: one value given for 2 cell lines, strains, targets or settings
How it was run: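 Gain factors (antibiotic MIC alone / MIC with compound at MIC/4; broth dilution, 18 h, 37°C) for erythromycin, doxycycline, nalidixic acid and chloramphenicol are summed, then divided by the compound concentration used in the assay.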

[11] = Toxicity index, ratio of IC50 for toxicity in CHO cells to concentration of test compound causing at least 8 times decrease of MIC of almost 3 antibiotics (chloramphenicol/nalidixic acid/doxycycline/erythromycin ) against Enterobacter aerogenes Ea289; assay type: cell-based; details: hamster, pooled result: one value given for 2 cell lines, strains, targets or settings
Salmonella typhimurium [12] = test: Potentiation of doxycycline-induced antibacterial activity against Salmonella typhimurium assessed as mouse survival rate at 0.5 mg/kg, ip co-treated with 64 mg/kg for doxycycline (reference value: 0%); assay type: functional, Salmonella enterica subsp. enterica serovar Typhimurium
How it was run: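 Female BALB/cByJ mice, 5-6 weeks, anaesthetized with sevoflurane, infected ip with 200 µL of S. Typhimurium at 10² CFU/mL. Daily dosing with saline, doxycycline 64 mg/kg alone, or doxycycline 64 mg/kg plus 0.5 mg/kg compound. Mice weighed daily; sacrificed at day 1 (n=3), 3 (n=3) or 7 (n=6).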

[13] = Toxicity in BALB/cByJ mouse assessed as induction of toxic signs at 50 uM, ip measured after 48 hrs; assay type: organism-based; details: in vivo
Klebsiella aerogenes [14] = test: Induction of outer cell membrane permeabilization in Enterobacter aerogenes Ea289 assessed as induction of nitrocefin hydrolysis at 100 uM measured during initial 200 secs; assay type: organism-based
How it was run: (§2)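 Cells at OD600 0.25 in phosphate buffer (20 mM K2HPO4, 1 mM MgCl2, pH 7.0) with 5 μM CCCP, mixed with nitrocefin 50 μg/mL, then compound at 100 μM. Periplasmic β-lactamase hydrolysis followed by absorbance at 490 nm every 30 s at 37°C.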

Klebsiella aerogenes [15] = test: Induction of outer cell membrane permeabilization in Enterobacter aerogenes Ea289 assessed as induction of nitrocefin hydrolysis at 100 uM incubated for 15 mins; assay type: organism-based; how it was run: as §2
Klebsiella aerogenes [16] = test: Induction of outer cell membrane permeabilization in Enterobacter aerogenes Ea289 assessed as induction of H33342 dye penetration at 100 uM; assay type: organism-based
Klebsiella aerogenes [17] = test: Inhibition of AcrAB-TolC in Enterobacter aerogenes Ea289 assessed as retention of 1,2'diNA dye within bacterial membranes at 100 uM relative to control; parameters: scale not given: the % may be the effect or the level left
How it was run: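 Stationary-phase cells at OD600 0.25 in potassium phosphate buffer pH 7.0 with CCCP 5 µM, loaded overnight with 1,2'-diNA 32 µM at 37°C, washed, compound added at 100 µM. Glucose 50 mM added at 300 s to energize efflux. Fluorescence (ex 370/em 420 nm) read every 30 s at 37°C; PAβN 100 µM as reference.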

Klebsiella aerogenes [18] = test: Potentiation of erythromycin-induced antibacterial activity against Enterobacter aerogenes Ea289 assessed as ratio of the erythromycin alone MIC to erythromycin MIC in presence of MIC/4 level of compound incubated for 18 hrs
Klebsiella aerogenes [19] = test: Potentiation of nalidixic acid-induced antibacterial activity against Enterobacter aerogenes Ea289 assessed as ratio of the nalidixic acid alone MIC to nalidixic acid MIC in presence of MIC/4 level of compound incubated for 18 hrs
Klebsiella aerogenes [20] = test: Antibacterial activity against Enterobacter aerogenes Ea289 containing deltaacrB mutant assessed as inhibition of bacterial growth incubated for 18 hrs; assay type: organism-based
How it was run: (§3)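 Broth microdilution per CA-SFM in MH broth; inoculum 10⁵ CFU in 200 µL with two-fold serial dilutions; compounds dissolved in DMSO, up to 5% DMSO on bacteria. MIC = lowest concentration with no visible growth after 18 h at 37°C. Repeated at least three times independently.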

Salmonella typhimurium [21] = test: Antibacterial activity against Salmonella enterica subsp. enterica serovar Typhimurium BN10055 containing deltaacrB mutant assessed as inhibition of bacterial growth incubated for 18 hrs; assay type: organism-based; how it was run: as §3
Klebsiella aerogenes [22] = test: Antibacterial activity against Enterobacter aerogenes Ea289 assessed as inhibition of bacterial growth incubated for 18 hrs; assay type: organism-based; how it was run: as §3
Salmonella typhimurium [23] = test: Antibacterial activity against Salmonella enterica subsp. enterica serovar Typhimurium BN10055 assessed as inhibition of bacterial growth incubated for 18 hrs; assay type: organism-based; how it was run: as §3

SMILES: CC[C@H](C)CCCCC(=O)N[C@@H](CCN)C(=O)N[C@H](C(=O)N[C@@H](CCN)C(=O)N[C@H]1CCNC(=O)[C@H]([C@@H](C)O)NC(=O)[C@H](CCN)NC(=O)[C@H](CCN)NC(=O)[C@H](CC(C)C)NC(=O)[C@@H](Cc2ccccc2)NC(=O)[C@H](CCN)NC1=O)[C@@H](C)O (X1-[Dab]T[Dab][Dab][Dab][dF]L[Dab][Dab]T; lactam 4-C)
- Activity (Klebsiella aerogenes [1]): 14%

SMILES: CC(C)=CCCC(C)=CCNCCCN(CCCN)CCCN
- Activity [2]: Non-Toxic
- Ratio (Klebsiella aerogenes [3]): 8
- IC50 at 24 h [4]: 127 µM
- Ratio (Klebsiella aerogenes [5]): 32
- Ratio (Salmonella typhimurium [6]): 16
- Ratio (Salmonella typhimurium [7]): 128
- Ratio (Salmonella typhimurium [8]): 16
- Ratio (Salmonella typhimurium [9]): 4
- Activity_index (Klebsiella aerogenes [10]): 3.65
- selectivity ratio [11]: 16.2
- Survival (Salmonella typhimurium [12]): 43%
- Activity [13]: Non-Toxic
- Activity (Klebsiella aerogenes [14]): inactive
- Activity (Klebsiella aerogenes [15]): Active
- Activity (Klebsiella aerogenes [16]): Active
- Activity (Klebsiella aerogenes [17]): 68%
- Activity (Klebsiella aerogenes [1]): 1%
- Ratio (Klebsiella aerogenes [18]): 16
- Ratio (Klebsiella aerogenes [19]): 8

SMILES: CC(C)=CCC/C(C)=C\CCC(C)=CCNCCCCCCCCCCCCN
- Ratio (Klebsiella aerogenes [3]): 2
- IC50 at 24 h [4]: 25.3 µM
- Ratio (Klebsiella aerogenes [5]): 2
- Ratio (Salmonella typhimurium [6]): 4
- Ratio (Salmonella typhimurium [7]): 8
- Ratio (Salmonella typhimurium [8]): 8
- Ratio (Salmonella typhimurium [9]): 2
- MIC (Klebsiella aerogenes [20]): 7.8 µM (≈ 3.16 µg/mL)
- MIC (Salmonella typhimurium [21]): 3.9 µM (≈ 1.58 µg/mL)
- Ratio (Klebsiella aerogenes [18]): 1
- Ratio (Klebsiella aerogenes [19]): 1

SMILES: CC(C)=CCCC(C)=CCNCCNCCNCCNCCNCCN
- Ratio (Klebsiella aerogenes [3]): 8
- IC50 at 24 h [4]: > 150 µM
- Ratio (Klebsiella aerogenes [5]): 2
- Ratio (Salmonella typhimurium [6]): 8
- Ratio (Salmonella typhimurium [7]): 16
- Ratio (Salmonella typhimurium [8]): 4
- Activity_index (Klebsiella aerogenes [10]): 0
- selectivity ratio [11]: 0.06
- MIC (Klebsiella aerogenes [22]): > 500 µM
- MIC (Salmonella typhimurium [23]): > 500 µM
- Ratio (Klebsiella aerogenes [18]): 1
- Ratio (Klebsiella aerogenes [19]): 4

SMILES: CC(C)=CCC/C(C)=C\CCC(C)=CCNCCCN(C)CCCN
- Ratio (Klebsiella aerogenes [3]): 8
- IC50 at 24 h [4]: 10.5 µM
- Ratio (Klebsiella aerogenes [5]): 64
- Ratio (Salmonella typhimurium [6]): 16
- Ratio (Salmonella typhimurium [7]): 128
- Ratio (Salmonella typhimurium [8]): 64
- Ratio (Salmonella typhimurium [9]): 8
- Activity_index (Klebsiella aerogenes [10]): 7.17
- selectivity ratio [11]: 1.34
- Ratio (Klebsiella aerogenes [18]): 128
- Ratio (Klebsiella aerogenes [19]): 32

SMILES: CC(C)=CCC/C(C)=C\CCC(C)=CCNCCCNCCCN
- Ratio (Klebsiella aerogenes [3]): 8
- IC50 at 24 h [4]: 30.2 µM
- Ratio (Klebsiella aerogenes [5]): 32
- Ratio (Salmonella typhimurium [6]): 8
- Ratio (Salmonella typhimurium [7]): 64
- Ratio (Salmonella typhimurium [8]): 32
- Ratio (Salmonella typhimurium [9]): 8
- Activity_index (Klebsiella aerogenes [10]): 3.58
- selectivity ratio [11]: 3.86
- Ratio (Klebsiella aerogenes [18]): 64
- Ratio (Klebsiella aerogenes [19]): 8

SMILES: N=C(N)NCCC[C@H](NC(=O)[C@@H](N)Cc1ccccc1)C(=O)Nc1ccc2ccccc2c1 [PABETAN] (H-Phe-Arg-βNA)
- Ratio (Klebsiella aerogenes [3]): 16
- Ratio (Klebsiella aerogenes [5]): 16
- Ratio (Salmonella typhimurium [6]): 8
- Ratio (Salmonella typhimurium [7]): 64
- Ratio (Salmonella typhimurium [8]): 16
- Ratio (Salmonella typhimurium [9]): 8
- Activity (Klebsiella aerogenes [17]): 25%
- Ratio (Klebsiella aerogenes [18]): 8
- Ratio (Klebsiella aerogenes [19]): 8

SMILES: CC(C)=CCC/C(C)=C\CCC(C)=CCNCCCN(CCCN)CCCN
- Ratio (Klebsiella aerogenes [3]): 32
- IC50 at 24 h [4]: > 150 µM
- Ratio (Klebsiella aerogenes [5]): 16
- Ratio (Salmonella typhimurium [6]): 16
- Ratio (Salmonella typhimurium [7]): 128
- Ratio (Salmonella typhimurium [8]): 8
- Ratio (Salmonella typhimurium [9]): 1
- Activity_index (Klebsiella aerogenes [10]): 3.54
- selectivity ratio [11]: 19.2
- Ratio (Klebsiella aerogenes [18]): 4
- Ratio (Klebsiella aerogenes [19]): 16

SMILES: CC(C)=CCC/C(C)=C\CCC(C)=CCNCCNCCNCCNCCNCCN
- Ratio (Klebsiella aerogenes [3]): 4
- IC50 at 24 h [4]: 41.7 µM
- Ratio (Klebsiella aerogenes [5]): 16
- Ratio (Salmonella typhimurium [6]): 8
- Ratio (Salmonella typhimurium [7]): 32
- Ratio (Salmonella typhimurium [8]): 16
- Ratio (Salmonella typhimurium [9]): 2
- Activity_index (Klebsiella aerogenes [10]): 2.88
- selectivity ratio [11]: 10.7
- MIC (Klebsiella aerogenes [20]): 7.8 µM (≈ 3.41 µg/mL)
- Ratio (Klebsiella aerogenes [18]): 4
- Ratio (Klebsiella aerogenes [19]): 8

SMILES: CC(C)=CCCC(C)=CCNCCNCCNCCN
- Ratio (Klebsiella aerogenes [3]): 8
- IC50 at 24 h [4]: > 150 µM
- Ratio (Salmonella typhimurium [6]): 4
- Ratio (Salmonella typhimurium [7]): 16
- Activity_index (Klebsiella aerogenes [10]): 0
- selectivity ratio [11]: 0.06
- MIC (Klebsiella aerogenes [22]): > 500 µM
- MIC (Salmonella typhimurium [23]): > 500 µM
- Ratio (Klebsiella aerogenes [19]): 2

Reference: ChEMBL document CHEMBL4622992, “New Polyaminoisoprenyl Antibiotics Enhancers against Two Multidrug-Resistant Gram-Negative Bacteria from Enterobacter and Salmonella Species” (J Med Chem, 2020)
